Data as given in ChEMBL document CHEMBL1143019, “Hybrid molecules of estrone: new compounds with potential antibacterial, antifungal, and antiproliferative activities” (2007).
≈ marks a conversion by molar mass, not a printed value.

What was measured:
Aspergillus fumigatus [1] = assay: Antifungal activity against Aspergillus fumigatus 231 after 24 hrs; format: functional
Method in brief: (§1)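 Modified NCCLS M27-A broth microdilution with clinical isolates subcultured on Sabouraud dextrose agar. Suspensions diluted 1:50 in RPMI 1640 to give a final inoculum of 0.5–2.5×10³ CFU/mL for yeasts or 0.5–5×10⁴ CFU/mL for molds. The RPMI had L-glutamine, no bicarbonate, and 0.165 M MOPS to pH 7.0. Twofold dilutions from 250 to 0.49. Plates held at 35 °C, humid, without agitation. MIC is the lowest concentration giving ≥80% inhibition versus drug-free control, read at 24 and 48 h.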

[2] = system: Mycobacterium tuberculosis; assay: Antimicrobial activity against Mycobacterium tuberculosis My 331/88 after 14 days; format: functional; conditions: 336 h
[3] = system: Mycobacterium tuberculosis; assay: Antimicrobial activity against Mycobacterium tuberculosis My 331/88 after 21 days; format: functional; conditions: 504 h
Candida albicans [4] = assay: Antifungal activity against Candida albicans ATCC 44859 after 24 hrs; format: functional; conditions: ATCC 44859, 24 h; method in brief: as §1
Mycobacterium kansasii [5] = assay: Antimicrobial activity against Mycobacterium kansasii My 235/80 after 7 days; format: functional; conditions: 168 h
Method in brief: (§2)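 Run in Šula semisynthetic liquid medium containing bovine serum. Compounds added as DMSO solutions at final concentrations of […]. Each strain was also inoculated onto Löwenstein–Jensen medium to control inoculum sterility and growth.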

Aspergillus fumigatus [6] = assay: Antifungal activity against Aspergillus fumigatus 231 after 48 hrs; format: functional; method in brief: as §1
Nakaseomyces glabratus [7] = assay: Antifungal activity against Candida glabrata 20/I after 48 hrs; format: functional; method in brief: as §1
Pichia kudriavzevii [8] = assay: Antifungal activity against Candida krusei E28 after 24 hrs; format: functional; method in brief: as §1
HeLa = assay: Cytotoxicity against human HeLa cells after 72 hrs; format: functional; conditions: for CC50: Homo sapiens, HeLa, 72 h
Method in brief: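 About 10,000 cells per well in RPMI 1640 were preincubated 48 h without compound. The 10 test concentrations were then applied onto the monolayers and incubated 72 h at 37 °C in humidified 5% CO₂. Monolayers fixed with glutaraldehyde, stained with 0.05% methylene blue, and eluted with 0.33 N HCl; optical density measured at 630 nm.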

Trichosporon beigelii [9] = assay: Antifungal activity against Trichosporon beigelii 1188 after 24 hrs; format: functional; method in brief: as §1
Candida tropicalis [10] = assay: Antifungal activity against Candida tropicalis 156 after 24 hrs; format: functional; method in brief: as §1
Candida albicans [11] = assay: Antifungal activity against Candida albicans ATCC 44859 after 48 hrs; format: functional; conditions: ATCC 44859, 48 h; method in brief: as §1
Mycobacterium kansasii [12] = assay: Antimicrobial activity against Mycobacterium kansasii My 6509/96 after 7 days; format: functional; conditions: 168 h; method in brief: as §2
Lichtheimia corymbifera [13] = assay: Antifungal activity against Absidia corymbifera 272 after 48 hrs; format: functional; method in brief: as §1
L929 = assay: Antiproliferative activity against mouse L929 cells after 72 hrs; format: functional; conditions: L929, 72 h
Method in brief: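 About 10,000 adherent cells per well in RPMI 1640 with 10% heat-inactivated FBS and penicillin/streptomycin, without HEPES. Exposed to 10 concentrations for 72 h at 37 °C in humidified 5% CO₂. Monolayers fixed with glutaraldehyde, stained 15 min with 0.05% methylene blue, and eluted with 0.33 N HCl; OD read at 630 nm. GI50 derived from dose–response curves relative to control.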

Trichophyton benhamiae [14] = assay: Antifungal activity against Trichophyton mentagrophytes 445 after 120 hrs; format: functional, Arthroderma benhamiae
Method in brief: (§3)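 Same modified M27-A microdilution with the mold inoculum of 0.5–5×10⁴ CFU/mL. Medium was RPMI 1640 with L-glutamine, no bicarbonate, and 0.165 M MOPS at pH 7.0. Twofold dilutions from 250 to 0.49. Incubated at 35 °C in a humid atmosphere.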

Lichtheimia corymbifera [15] = assay: Antifungal activity against Absidia corymbifera 272 after 24 hrs; format: functional; method in brief: as §1
Mycobacterium avium [16] = assay: Antimicrobial activity against Mycobacterium avium My 330/88 after 21 days; format: functional; conditions: 504 h
Mycobacterium kansasii [17] = assay: Antimicrobial activity against Mycobacterium kansasii My 235/80 after 14 days; format: functional; conditions: 336 h; method in brief: as §2
Mycobacterium kansasii [18] = assay: Antimicrobial activity against Mycobacterium kansasii My 235/80 after 21 days; format: functional; conditions: 504 h; method in brief: as §2
Mycobacterium avium [19] = assay: Antimicrobial activity against Mycobacterium avium My 330/88 after 14 days; format: functional; conditions: 336 h
Trichophyton benhamiae [20] = assay: Antifungal activity against Trichophyton mentagrophytes 445 after 72 hrs; format: functional, Arthroderma benhamiae; method in brief: as §3
Nakaseomyces glabratus [21] = assay: Antifungal activity against Candida glabrata 20/I after 24 hrs; format: functional; method in brief: as §1
Candida tropicalis [22] = assay: Antifungal activity against Candida tropicalis 156 after 48 hrs; format: functional; method in brief: as §1
Pichia kudriavzevii [23] = assay: Antifungal activity against Candida krusei E28 after 48 hrs; format: functional; method in brief: as §1
K562 = assay: Antiproliferative activity against human K562 cells after 72 hrs; format: functional; conditions: K562, 72 h
Method in brief: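 About 10,000 suspension cells per well in RPMI 1640 with 10% heat-inactivated FBS and penicillin/streptomycin, without HEPES. Exposed to 10 concentrations for 72 h at 37 °C in humidified 5% CO₂. Wells diluted 1:50 in CASYTON and counted electronically, each result the mean of three successive counts. GI50 is where the concentration–response curve crosses 50% of control cell count.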

Mycobacterium kansasii [24] = assay: Antimicrobial activity against Mycobacterium kansasii My 6509/96 after 21 days; format: functional; conditions: 504 h; method in brief: as §2
Trichosporon beigelii [25] = assay: Antifungal activity against Trichosporon beigelii 1188 after 48 hrs; format: functional; method in brief: as §1
Mycobacterium kansasii [26] = assay: Antimicrobial activity against Mycobacterium kansasii My 6509/96 after 14 days; format: functional; conditions: 336 h; method in brief: as §2
Micrococcus luteus = assay: Antibacterial activity against Micrococcus luteus ATCC 10240 after 24 hrs by microbroth dilution method; format: functional; conditions: ATCC 10240, 24 h
Method in brief: (§4)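 Microbroth dilution per NCCLS guidelines. Bacteria grown overnight at 37 °C in Mueller–Hinton broth. Compound solution serially diluted twofold in MHB, then wells inoculated to a final 5×10⁵ CFU/mL. Incubated 24 h at 37 °C. MIC (µg/mL) read on an automatic plate reader as the lowest dilution allowing no visible growth.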

Enterococcus faecalis = assay: Antibacterial activity against Enterococcus faecalis 1528 after 24 hrs by micro-broth dilution method; format: functional; method in brief: as §4
Mycolicibacterium aurum = assay: Antimicrobial activity against Mycobacterium aurum SB 66 after 24 hrs by micro-broth dilution method; format: functional; method in brief: as §4
[27] = system: Mycolicibacterium fortuitum; assay: Antimicrobial activity against Mycobacterium fortuitum Borstel after 24 hrs by microbroth dilution method; format: functional; method in brief: as §4
Staphylococcus aureus [28] = assay: Antibacterial activity against methicillin-resistant Staphylococcus aureus 994/93 after 24 hrs by micro-broth dilution method; format: functional
Method in brief: (§5)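 Broth microdilution per NCCLS in Mueller–Hinton broth. Overnight cultures grown at 37 °C. Compound serially diluted twofold, then wells inoculated to a final 5×10⁵ CFU/mL. Plates held at 37 °C for 24 h. MIC (µg/mL) read on an automatic plate reader as the lowest dilution with no visible growth.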

Mycolicibacterium vaccae = assay: Antimicrobial activity against Mycobacterium vaccae 10670 after 24 hrs by micro-broth dilution method; format: functional; method in brief: as §4
Staphylococcus aureus [29] = assay: Antibacterial activity against Staphylococcus aureus SG 511 after 24 hrs by micro-broth dilution method; format: functional; conditions: SG 511, 24 h; method in brief: as §4
[30] = system: Mycolicibacterium smegmatis; assay: Antimicrobial activity against Mycobacterium smegmatis SG 987 after 24 hrs by micro-broth dilution method; format: functional; method in brief: as §4
Staphylococcus aureus [31] = assay: Antibacterial activity against methicillin-resistant Staphylococcus aureus 134/94 after 24 hrs by microbroth dilution method; format: functional; method in brief: as §5

Compound `Clc1ccc(-n2nnnc2SCc2ccccc2)cc1Cl` has an MIC (Aspergillus fumigatus [1]) of 250 µM (≈ 84.3 µg/mL), an MIC [2] of 16 µM (≈ 5.4 µg/mL) and an MIC [3] of 32 µM (≈ 10.8 µg/mL). For the same compound, the MIC (Candida albicans [4]) was greater than 250 µM, the MIC (Mycobacterium kansasii [5]) was 8 µM (≈ 2.7 µg/mL) and the MIC (Aspergillus fumigatus [6]) was greater than 250 µM. It also gave an MIC (Nakaseomyces glabratus [7]) greater than 250 µM, an MIC (Pichia kudriavzevii [8]) greater than 250 µM and a CC10 (HeLa) of 9.9 µg/mL (≈ 29.4 µM). It also gave a CC50 (HeLa) of 48.6 µg/mL (≈ 144 µM), an MIC (Trichosporon beigelii [9]) greater than 250 µM and an MIC (Candida tropicalis [10]) greater than 250 µM. The MIC (Candida albicans [11]) was greater than 250 µM, the MIC (Mycobacterium kansasii [12]) was 16 µM (≈ 5.4 µg/mL) and the MIC (Lichtheimia corymbifera [13]) was greater than 250 µM. For the same compound, the GI50 (L929) was 19.1 µg/mL (≈ 56.6 µM), the MIC (Trichophyton benhamiae [14]) was 125 µM (≈ 42.2 µg/mL) and the MIC (Lichtheimia corymbifera [15]) was greater than 250 µM. For the same compound, the MIC (Mycobacterium avium [16]) was 125 µM (≈ 42.2 µg/mL), the MIC (Mycobacterium kansasii [17]) was 16 µM (≈ 5.4 µg/mL) and the MIC (Mycobacterium kansasii [18]) was 32 µM (≈ 10.8 µg/mL). It also gave an MIC (Mycobacterium avium [19]) of 62.5 µM (≈ 21.1 µg/mL), an MIC (Trichophyton benhamiae [20]) of 125 µM (≈ 42.2 µg/mL) and an MIC (Nakaseomyces glabratus [21]) greater than 250 µM. It also gave an MIC (Candida tropicalis [22]) greater than 250 µM, an MIC (Pichia kudriavzevii [23]) greater than 250 µM and a GI50 (K562) greater than 50 µg/mL. The MIC (Mycobacterium kansasii [24]) was 62.5 µM (≈ 21.1 µg/mL), the MIC (Trichosporon beigelii [25]) was greater than 250 µM and the MIC (Mycobacterium kansasii [26]) was 32 µM (≈ 10.8 µg/mL).

With `Cc1ccc(CSc2ccncc2)cc1` the MIC [2] was 62.5 µM (≈ 13.5 µg/mL), the MIC [3] was 62.5 µM (≈ 13.5 µg/mL) and the MIC (Mycobacterium kansasii [5]) was 32 µM (≈ 6.89 µg/mL). It also gave an MIC (Micrococcus luteus) of 100 µg/mL (≈ 464 µM), a CC10 (HeLa) of 13.3 µg/mL (≈ 61.8 µM) and a CC50 (HeLa) of 21.4 µg/mL (≈ 99.4 µM). For the same compound, the MIC (Enterococcus faecalis) was 100 µg/mL (≈ 464 µM), the MIC (Mycolicibacterium aurum) was 25 µg/mL (≈ 116 µM) and the MIC [27] was 12.5 µg/mL (≈ 58.1 µM). For the same compound, the MIC (Mycobacterium kansasii [12]) was 32 µM (≈ 6.89 µg/mL), the MIC (Staphylococcus aureus [28]) was 100 µg/mL (≈ 464 µM) and the GI50 (L929) was 24.3 µg/mL (≈ 113 µM). For the same compound, the MIC (Mycolicibacterium vaccae) was 25 µg/mL (≈ 116 µM), the MIC (Mycobacterium avium [16]) was 125 µM (≈ 26.9 µg/mL) and the MIC (Mycobacterium kansasii [17]) was 62.5 µM (≈ 13.5 µg/mL). For the same compound, the MIC (Mycobacterium kansasii [18]) was 125 µM (≈ 26.9 µg/mL), the MIC (Mycobacterium avium [19]) was 62.5 µM (≈ 13.5 µg/mL) and the MIC (Staphylococcus aureus [29]) was 50 µg/mL (≈ 232 µM). It also gave an MIC [30] of 50 µg/mL (≈ 232 µM), a GI50 (K562) of 37.5 µg/mL (≈ 174 µM) and an MIC (Mycobacterium kansasii [24]) of 125 µM (≈ 26.9 µg/mL). The MIC (Mycobacterium kansasii [26]) was 62.5 µM (≈ 13.5 µg/mL) and the MIC (Staphylococcus aureus [31]) was 100 µg/mL (≈ 464 µM).

With `O=C(O)c1cn(C2CC2)c2cc(N3CCNCC3)c(F)cc2c1=O` [CIPROFLOXACIN] the MIC (Micrococcus luteus) was 12.5 µg/mL (≈ 37.7 µM), the MIC (Enterococcus faecalis) was 0.8 µg/mL (≈ 2.41 µM) and the MIC (Mycolicibacterium aurum) was 0.1 µg/mL (≈ 0.302 µM). For the same compound, the MIC [27] was 0.4 µg/mL (≈ 1.21 µM), the MIC (Staphylococcus aureus [28]) was greater than 100 µg/mL and the MIC (Mycolicibacterium vaccae) was 0.78 µg/mL (≈ 2.35 µM). It also gave an MIC (Staphylococcus aureus [29]) of 0.2 µg/mL (≈ 0.604 µM) and an MIC [30] of 0.78 µg/mL (≈ 2.35 µM).
